The source of these data is ChEMBL document CHEMBL1156758, “Quantitative analyses of aggregation, autofluorescence, and reactivity artifacts in a screen for inhibitors of a thiol protease” (J Med Chem, 2010).

Assay [1] has as its target T1, Cruzipain (Trypanosoma cruzi, UniProt P25779). Description: Inhibition of Trypanosoma cruzi cruzain by quantitative high throughput screening. The essentials:
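1536-well qHTS in 100 mM acetate pH 5.5 with 5 mM DTT, 4 μL final volume. Two conditions: 0.01% Triton X-100 with 1.5 nM cruzain, or 0.00005% Triton with 3 nM cruzain. Seven compound concentrations from 57.5 μM to 3.7 nM, preincubated 15 min at room temperature. Then 2 μM Z-Phe-Arg-AMC added. Fluorescence (ex 340/em 450) read kinetically over 60 s. Initial-rate data fitted to a four-parameter Hill equation.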

For assay [2], the target named is T1, Cruzipain. As to the kind of experiment: Inhibition of Trypanosoma cruzi cruzain by Flexstation microplate spectrofluorimetry. Put shortly:
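Secondary 96-well assay: 0.4 nM cruzain in 0.1 M sodium acetate pH 5.5, 5 mM DTT, with or without 0.01% Triton X-100. Compound from 200x DMSO stock preincubated with enzyme 15 min. Reaction started with Z-Phe-Arg-AMC at 2.5 μM final (Km 2 μM) and followed for 5 min. Percent inhibition taken from initial rates versus a DMSO control. Each assay run at least twice.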

The nature of assay [3]: Inhibition of Beta-lactamase AmpC by quantitative high throughput screening.

T1 sequence (P25779 whole entry): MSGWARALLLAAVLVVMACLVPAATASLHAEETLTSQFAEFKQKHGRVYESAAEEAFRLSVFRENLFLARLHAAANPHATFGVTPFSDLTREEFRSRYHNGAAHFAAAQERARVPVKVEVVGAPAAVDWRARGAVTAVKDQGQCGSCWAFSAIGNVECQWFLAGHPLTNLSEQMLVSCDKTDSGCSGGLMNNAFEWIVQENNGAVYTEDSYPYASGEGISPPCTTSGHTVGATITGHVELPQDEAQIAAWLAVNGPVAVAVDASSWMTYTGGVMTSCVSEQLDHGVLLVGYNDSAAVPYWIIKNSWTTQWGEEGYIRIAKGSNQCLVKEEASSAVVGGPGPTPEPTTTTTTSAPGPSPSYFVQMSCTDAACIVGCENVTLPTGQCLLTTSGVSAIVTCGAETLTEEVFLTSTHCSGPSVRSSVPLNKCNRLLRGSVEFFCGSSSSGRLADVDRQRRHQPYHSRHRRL

On to `O=C(CSCc1ccc(Cl)cc1)c1ccco1`, for which the IC50 in assay [1] was > 60 µM; in assay [2], 120 µM; in assay [3], 10 µM.

`O=C(Nc1nc(-c2cccc(Br)c2)cs1)Oc1ccccc1` had an IC50 in assay [2] of 30 µM. In other words, the double-digit micromolar range.

For `Cc1cc(=O)oc2cc(OCC#N)ccc12`, the IC50 in assay [1] is > 60 µM; in assay [2], > 120 µM; in assay [3], 4 µM.

Consider `O=C(Nc1ccc(/N=N/c2ccccc2)cc1)c1cccc(Cl)c1`, for which 12 µM corresponded to half-maximal inhibition in assay [2] (IC50).

On to `CCCCCCNC(=O)Nc1ccc(S(=O)(=O)Nc2ccc(CCNC[C@H](O)COc3ccc(O)cc3)cc2)cc1` [L-755507], for which the IC50 in assay [1] is > 60 µM; in assay [2], 12 µM.

Take `Cn1c(C(C#N)C(=O)c2sc3ccccc3c2Cl)nc2ccccc21` (configuration not stated): the values for the IC50 in assay [1], in assay [2] and in assay [3] were > 60 µM, 12 µM and 13 µM, respectively.

Take `NC(=O)SCC(=O)Nc1cccc(Cl)c1`: the IC50 in assay [1] is > 60 µM; in assay [2], > 120 µM; in assay [3] it was 8 µM.

Take `Cc1ccc(NC(=O)CSC(N)=O)cc1Cl`: the IC50 in assay [1] is > 60 µM; in assay [2], > 120 µM; in assay [3], 13 µM.

With `CCc1ccc(C(=O)CSC2=C(C#N)C(c3ccco3)C(C(C)=O)=C(C)N2)cc1` (configuration not stated), the values for the IC50 in assay [1], in assay [2] and in assay [3] were > 60 µM, 30 µM and 13 µM, respectively.

In the case of `COC(=O)c1ccc(-c2nc(-c3ccc(Br)o3)no2)cc1`, the IC50 in assay [1] is > 60 µM; in assay [2], 30 µM; in assay [3] it was 4 µM.

Take `C=CCNC(=O)c1cc([N+](=O)[O-])cc2c(=O)[nH]c(Nc3ccc(Cl)c(Cl)c3)nc12`: the concentration for half-maximal inhibition (IC50) was > 60 µM in assay [1] and 2 µM in assay [3].

Regarding `Cc1cc(NC(=O)c2cc(CC(C)C)on2)no1`, the IC50 in assay [1] was > 60 µM; in assay [2] it was 120 µM; in assay [3], 4 µM.

`O=C(COC(=O)c1cc(-c2ccco2)nc2ccccc12)NCc1ccc2c(c1)OCO2`: the IC50 was > 60 µM in assay [1], 30 µM in assay [2] and 13 µM in assay [3].

`Cc1sc(NC(=S)NC(=O)C2CCCCC2)c(C(N)=O)c1C` gave an IC50 in assay [2] of 12 µM. That is a double-digit micromolar value.

The compound `CCN(Cc1ccccc1)c1nc2c(S(=O)(=O)c3ccccc3)nnn2c2ccc(Cl)cc12` displayed an IC50 in assay [2] of 12 µM.

Consider `COc1ccc(S(=O)(=O)Nc2nc3ccccc3nc2NCc2ccc3c(c2)OCO3)cc1`, for which the IC50 in assay [2] stood at 12 µM.

With `CCSc1nnc(NC(=O)c2ccc(Br)s2)s1`, the IC50 in assay [1] was > 60 µM; in assay [2] it was 12 µM; in assay [3] it was 10 µM.

As to `C=C(C)CSc1cc(N)c(C#N)c(-c2ccc(C)cc2)c1C#N`, the IC50 was > 60 µM in assay [1], 12 µM in assay [2] and 6 µM in assay [3].

As for `CCCCC/C=C\C/C=C\C/C=C\C/C=C\CCCC(=O)Nc1ccc(O)cc1`, the IC50 is > 60 µM in assay [1], 30 µM in assay [2] and 10 µM in assay [3].

Regarding `O=[N+]([O-])c1ccccc1S(=O)(=O)NC[C@H]1CC[C@H](CNCC2CCc3ccccc3C2)CC1` (some centres not stated), the results for the IC50 in assay [1], in assay [2] and in assay [3] were > 60 µM, > 120 µM and 13 µM, respectively.

For `Cc1ccc(Cl)cc1NC(=O)CCC(=O)Nc1cc(Cl)ccc1C`, the IC50 in assay [2] came to 12 µM.

For `CCn1ccnc1C(O)c1cccc(OC)c1OC` (configuration not stated), the figures for the IC50 in assay [1], in assay [2] and in assay [3] were > 60 µM, > 120 µM and 4 µM, respectively.

For the compound `COc1ccc(C(=O)Nc2nncs2)c(OC)c1`, the IC50 in assay [1] is > 60 µM; in assay [2], > 120 µM; in assay [3], 4 µM.

As for `O=C(Nc1nc(-c2ccc(S(=O)(=O)N3CCCCCC3)cc2)cs1)c1cccs1`, the results for the IC50 in assay [1], in assay [2] and in assay [3] were > 60 µM, 12 µM and 8 µM, respectively.

On to `O=C(c1ccc(OCCN2CCCCC2)cc1)c1c(-c2ccc(O)cc2)sc2cc(O)ccc12` [RALOXIFENE], for which the IC50 in assay [1] is > 60 µM; in assay [3] it was 5 µM.

Regarding `O=C(COC(=O)c1cccc(Oc2ccccc2)c1)Nc1nnc(-c2ccccc2)o1`, the results for the IC50 in assay [1], in assay [2] and in assay [3] were > 60 µM, 12 µM and 16 µM, respectively.

For the compound `COc1ccc(/C=N/NC(=O)c2ccc(Br)cc2)cc1Cn1cc(Cl)cn1`, in assay [2], the IC50 was 12 µM.

Consider `O=C(Cn1c(=O)oc2ccccc21)Nc1oc(-c2ccccc2)c(-c2ccccc2)c1O`, for which the IC50 in assay [1] was > 60 µM; in assay [2] it was 12 µM; in assay [3] it was 13 µM.

For `Cn1cnnc1SCC(=O)Nc1sc2c(c1C(N)=O)CCC2`, the figures for the IC50 in assay [1], in assay [2] and in assay [3] were > 60 µM, 120 µM and 10 µM, respectively.

As for `Oc1cc(-c2ccc(Cl)c(Cl)c2)[nH]n1`, the IC50 in assay [1] is > 60 µM; in assay [2], 12 µM; in assay [3] it was 13 µM.

`O=c1c(O)c(-c2ccc(O)c(O)c2)oc2cc(O)ccc12` [FISETIN]: the half-inhibitory concentration (IC50) is > 60 µM in assay [1], 30 µM in assay [2] and 13 µM in assay [3].

With `Cc1cc(NC(=O)Cc2cccs2)no1`, the IC50 in assay [1] was > 60 µM; in assay [2] it was 30 µM; in assay [3], 13 µM.

Consider `O=C(CSc1nnc(-c2ccccc2)o1)N1CCN(c2ccccc2)CC1`, for which the figures for the IC50 in assay [1], in assay [2] and in assay [3] were > 60 µM, 30 µM and 13 µM, respectively.

In the case of `Cc1cccc(NS(=O)(=O)c2ccc(C)c(C(=O)OCC(=O)Nc3cc(C)on3)c2)c1`, the IC50 in assay [1] was > 60 µM; in assay [2], 30 µM; in assay [3], 10 µM.

In the case of `Cc1ccc(-c2csc(NC(=O)c3ccno3)n2)cc1`, the IC50 is > 60 µM in assay [1], > 120 µM in assay [2] and 8 µM in assay [3].

`O=C(Nc1nc(-c2cccs2)cs1)c1ccc(S(=O)(=O)N2CCCC2)cc1`: the values for the IC50 in assay [1], in assay [2] and in assay [3] were > 60 µM, 12 µM and 13 µM, respectively.

Regarding `O=C(CS[n+]1cc(-c2ccc(F)cc2)cs1)NC(=O)NCc1ccco1`, the IC50 in assay [1] was > 60 µM; in assay [2], 60 µM; in assay [3] it was 3 µM.

For the compound `c1ccc(-c2cc3c(NCC4COc5ccccc5O4)ncnc3s2)cc1` (configuration not stated), in assay [2], the IC50 came to 12 µM.

For `O=C(c1ccccc1)c1cn(CC(=O)N2CCCC2)c2ccccc12`, the values for the IC50 in assay [1], in assay [2] and in assay [3] were > 60 µM, 120 µM and 4 µM, respectively.

As to `N#Cc1c(-c2ccccc2)cc(-c2ccco2)c(C#N)c1N`, the results for the IC50 in assay [1], in assay [2] and in assay [3] were > 60 µM, 12 µM and 6 µM, respectively.

Consider `Cc1ccc(C(=O)Nc2nc(-c3cc(Cl)sc3Cl)cs2)cc1`, for which inhibition in assay [2] was half-maximal at 12 µM (IC50).
